PubChem BioAssay
Calls of active or inactive are those of the source.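 Rule for the calls, unless noted: active = viability loss from added drug above about 55%, and viability with drug at most 40%, in both replicates (limit read from the data, passing the limit was not always enough); inconclusive = both conditions met in only one replicate; inactive = neither replicate meets both conditions.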

What was measured:
[1] = Her2 expression decrease, cell viability multiplex – SKBR3 breast tumor cells, AlphaScreen, ATP viability, primary screen (AID 461;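 active = Her2 level under about 52% in both replicate screens, with viability over 70% of control, limit read from the data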;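 for Her2 level: lower value means less Her2 protein in the cells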;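 for viability: percent of carrier control wells set as 100% viability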); conditions: SKBR3 Her2 protein level, 18-24 h, measured here: SKBR3 viability, ATP luminescence, at 10 µM
[2] = biological target: Receptor tyrosine-protein kinase erbB-2 (Homo sapiens) (UniProt P04626); experiment: as above; conditions: 18-24 h, at 10 µM, stronger effect = lower value
[3] = reduced viability of SK-BR-3 breast cancer cells – cell-based, 24 h, human, pilot screen (AID 572;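 active = viability at or below 10% of carrier control in both of two separate runs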;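 note: compound exposure lasted between 18 and 24 h rather than exactly 24 h; 100% = carrier-treated control wells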); conditions: SK-BR-3 viability, CellTiter-Glo luminescence, at 10 µM, stronger effect = lower value
[4] = HUVEC growth inhibition – cell-based, human, primary screen (AID 575;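 active = viability at or below 30% in both replicate assays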;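 note: 100% = median of untreated cell wells with 0.1% DMSO on each plate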); conditions: HUVEC proliferation, CellTiter-Glo luminescence, 72 h; at 10 µM; stronger effect = lower value
Method in brief: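 Assay system: primary human umbilical vein endothelial cells / Buffer or medium: endothelial basal medium with 2% FBS plus growth supplements / Compound dosing: one dose, 10 µM final, 0.1% DMSO / Timing: 72 h treatment at 37 °C / Signal: CTG luminescence / Benchmarks: 32 DMSO-only cell-control wells (high), 32 MePR drug-control wells (low) per plate / Plate: collagen-coated 384-well format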

[5] = H69AR cell proliferation blockers – human, duplicate replicates, primary screen (AID 580;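 active = viability at or under a set limit in both replicates, limit being median viability minus 3 SD, cut at about 48% in these data, passing the limit was not always enough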;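 note: 100% = mean luminescence of untreated wells and 0% = no signal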); conditions: H69AR lung tumor cells viability, ATP luminescence, 72 h; at 10 µM; stronger effect = lower value
[6] = MRP1 drug-resistance reversers in H69AR cells – cell-based, doxorubicin co-treatment, pilot screen (AID 601); conditions: CellTiter-Glo, 72 h, at 10 µM; for differential viability (reversal): stronger effect = higher value
[7] = yeast transport mutant growth inhibition pilot in 384-well plates, post-Golgi transport modulator project (AID 636; in the data active = inhibition above about 31%); conditions: absorbance 615 nm, about 18 h, stronger effect = higher value
[8] = growth suppression of yeast trafficking mutant, preliminary HTS, modulators of trafficking downstream of Golgi apparatus project, 1536-format plate, OD 615 nm (AID 637; in the data active = inhibition above about 30%); conditions: yeast transport mutant growth, absorbance 615 nm, 18 h; stronger effect = higher value
[9] = H69AR cells + 2 uM doxorubicin, measured here: viability with 2 uM doxorubicin, stronger effect = lower value
[10] = H69AR cells, compound alone cytotoxicity

Chain of Receptor tyrosine-protein kinase erbB-2 (Homo sapiens) (P04626 whole entry, looked up): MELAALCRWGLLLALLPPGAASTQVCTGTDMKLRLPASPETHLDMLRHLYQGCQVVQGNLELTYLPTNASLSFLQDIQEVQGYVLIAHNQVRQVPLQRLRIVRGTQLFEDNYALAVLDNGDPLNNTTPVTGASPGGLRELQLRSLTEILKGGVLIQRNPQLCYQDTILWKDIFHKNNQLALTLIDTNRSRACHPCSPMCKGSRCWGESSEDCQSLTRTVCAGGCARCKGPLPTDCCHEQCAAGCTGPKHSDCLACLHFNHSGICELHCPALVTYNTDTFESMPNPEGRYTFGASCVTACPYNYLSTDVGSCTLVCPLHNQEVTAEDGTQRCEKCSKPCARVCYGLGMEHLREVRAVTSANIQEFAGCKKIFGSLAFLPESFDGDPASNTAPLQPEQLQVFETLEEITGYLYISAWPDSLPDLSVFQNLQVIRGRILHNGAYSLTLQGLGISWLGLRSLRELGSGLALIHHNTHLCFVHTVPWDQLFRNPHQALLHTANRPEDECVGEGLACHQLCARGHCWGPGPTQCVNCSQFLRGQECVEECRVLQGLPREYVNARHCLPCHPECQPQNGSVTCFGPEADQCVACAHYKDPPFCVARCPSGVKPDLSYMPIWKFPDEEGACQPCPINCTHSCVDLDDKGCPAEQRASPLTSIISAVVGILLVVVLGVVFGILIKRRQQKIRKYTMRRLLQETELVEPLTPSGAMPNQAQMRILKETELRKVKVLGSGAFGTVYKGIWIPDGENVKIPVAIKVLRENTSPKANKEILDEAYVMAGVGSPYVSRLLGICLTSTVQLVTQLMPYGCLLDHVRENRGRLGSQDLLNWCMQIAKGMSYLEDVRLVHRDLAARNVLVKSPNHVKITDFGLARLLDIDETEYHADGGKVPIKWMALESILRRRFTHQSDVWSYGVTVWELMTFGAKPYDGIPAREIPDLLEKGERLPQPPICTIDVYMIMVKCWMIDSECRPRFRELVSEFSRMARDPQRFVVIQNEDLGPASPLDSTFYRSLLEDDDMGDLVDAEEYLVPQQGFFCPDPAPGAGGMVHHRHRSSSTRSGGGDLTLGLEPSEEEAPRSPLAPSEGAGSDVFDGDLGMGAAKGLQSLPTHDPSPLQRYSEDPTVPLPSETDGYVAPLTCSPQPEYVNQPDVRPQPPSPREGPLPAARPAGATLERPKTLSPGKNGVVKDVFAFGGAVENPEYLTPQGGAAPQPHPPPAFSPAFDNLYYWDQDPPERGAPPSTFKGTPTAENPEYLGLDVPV

SMILES	viability [1]	Her2 level [2]	viability [3]	viability [4]	viability [5]	differential viability (reversal) ([6]; H69AR cells + 2 uM doxorubicin)	viability [6, 9]	viability [6, 10]	inhibition [7]	inhibition [8]
CCc1cc2ccc(C)cc2nc1SCC(=O)N1CCN(C(=O)c2ccco2)CC1	112%	82% (inactive)	112% (inactive)	70.1% (inactive)	64.5% (inactive)	-5.54% (inactive)	70%	64.5%	-3.82% (inactive)	-0.18% (inactive)
O=C(NCCCn1ccnc1)c1cnn2c1NC(c1ccccc1)CC2C(F)(F)F (stereo not given)	93.5%	139% (inactive)	93.5% (inactive)	88.5% (inactive)	105% (inactive)	1.64% (inactive)	103%	105%	-0.26% (inactive)	-15% (inactive)
COC(=O)Nc1ccc(NC(C)=O)cc1	96%	116% (inactive)	96% (inactive)	103% (inactive)	91% (inactive)	8.88% (inactive)	82.1%	91%	5.84% (inactive)	-8.36% (inactive)
O=S1(=O)N=C(Nc2nc3c(s2)CCCC3)c2ccccc21	82%	112% (inactive)	82% (inactive)	85.4% (inactive)	78.9% (inactive)	-3.82% (inactive)	82.7%	78.9%	0.93% (inactive)	-7.62% (inactive)
CCOC(=O)c1[nH]c2ccccc2c1NC(=O)C(C)(C)C	102%	96% (inactive)	102% (inactive)	80.6% (inactive)	96.6% (inactive)	2.35% (inactive)	94.2%	96.6%	-5.33% (inactive)	1.67% (inactive)
O=C(O)CCCCCNc1nc(=S)[nH]c2ccccc12	107%	99% (inactive)	107% (inactive)	99.7% (inactive)	89.3% (inactive)	10.3% (inactive)	79%	89.3%	-5.92% (inactive)	-1.59% (inactive)
CCCCn1c(CN2CCN(c3cccc(Cl)c3)CC2)nc2c1c(=O)n(C)c(=O)n2C	111%	75% (inactive)	111% (inactive)	66.9% (inactive)	74.7% (inactive)	50.2% (inactive)	24.5%	74.7%	-4.74% (inactive)	6.07% (inactive)
C[C@H](NC(=O)NCc1cccs1)C(=O)O	104%	98.5% (inactive)	104% (inactive)	111% (inactive)	93.6% (inactive)	0.105% (inactive)	93.5%	93.6%	-3.87% (inactive)	-4.43% (inactive)
O=C(NCCCN1CCN(CCCNC(=O)c2ccc(F)cc2)CC1)c1ccc(F)cc1	92.5%	98% (inactive)	92.5% (inactive)	89.9% (inactive)	94.6% (inactive)	4.58% (inactive)	90%	94.6%	-4.67% (inactive)	0.81% (inactive)
CC(=O)c1cnc2cc(-c3ccccc3)nn2c1C	91.5%	110% (inactive)	91.5% (inactive)	91.4% (inactive)	103% (inactive)	19.5% (inactive)	83.1%	103%	0% (inactive)	-10.7% (inactive)
CCOC(=O)/N=C(/NC(=O)Nc1ccc(C(=O)OCC)cc1)OC	99.5%	75.5% (inactive)	99.5% (inactive)	83.7% (inactive)	96.5% (inactive)	14.8% (inactive)	81.8%	96.5%	-5.54% (inactive)	5.4% (inactive)
CCOC(=O)N1CCN(S(=O)(=O)c2cc(C)c(C)cc2C)CC1	96.5%	87% (inactive)	96.5% (inactive)	104% (inactive)	95.3% (inactive)	6.04% (inactive)	89.3%	95.3%	-4.34% (inactive)	2.22% (inactive)
O=C(NC1CCCCC1)N(Cc1ccccc1)Cc1ccco1	94.5%	98% (inactive)	94.5% (inactive)	101% (inactive)	100% (inactive)	3.09% (inactive)	97.3%	100%	0.54% (inactive)	-3.11% (inactive)
Cc1noc(C)c1S(=O)(=O)N1CCC(C(=O)N2CCN(Cc3ccc4c(c3)OCO4)CC2)CC1	94%	92.5% (inactive)	94% (inactive)	99% (inactive)	91.9% (inactive)	-6.75% (inactive)	98.6%	91.9%	-1.45% (inactive)	-0.63% (inactive)
CC1CCN(C(=O)CSc2nnc(-c3ccc(S(=O)(=O)N4CCOCC4)cc3)n2C)CC1	108%	109% (inactive)	108% (inactive)	93.7% (inactive)	88.3% (inactive)	-4.8% (inactive)	93.1%	88.3%	-4.4% (inactive)	-2.62% (inactive)
Cc1ccc(NC(=O)CNc2cccc(C)c2C)c(C)c1	106%	86.5% (inactive)	106% (inactive)	98.3% (inactive)	79.2% (inactive)	10.1% (inactive)	69%	79.2%	-0.53% (inactive)	-1.45% (inactive)
Cn1c(C(=O)N2CCCC(C(=O)NCCCc3ccccc3)C2)cc2sccc21 (stereo not given)	98%	83.5% (inactive)	98% (inactive)	80.9% (inactive)	82.3% (inactive)	-16.3% (inactive)	98.7%	82.3%	-1.28% (inactive)	-1.17% (inactive)
Nc1cc(CN2C(=O)c3ccccc3C2=O)cc(Cl)c1O	102%	91.5% (inactive)	102% (inactive)	75.1% (inactive)	108% (inactive)	29% (inactive)	79.2%	108%	-5.41% (inactive)	-1.64% (inactive)
Cc1nc2sc(C(c3cccc(F)c3)N3CCOCC3)c(O)n2n1 (stereo not given)	117%	93.5% (inactive)	117% (inactive)	90.8% (inactive)	94.7% (inactive)	7.72% (inactive)	87%	94.7%	-4.79% (inactive)	-3.65% (inactive)
O=C(CSc1ncccn1)c1ccccc1Br	120%	93.5% (inactive)	120% (inactive)	116% (inactive)	90.7% (inactive)	-4.21% (inactive)	94.9%	90.7%	-6.32% (inactive)	-1.64% (inactive)
c1ccc(-n2nnnc2OCCOc2nnnn2-c2ccccc2)cc1	92%	106% (inactive)	92% (inactive)	82.2% (inactive)	80.4% (inactive)	-6.12% (inactive)	86.5%	80.4%	-2.24% (inactive)	9.18% (inactive)
O=C(Nc1ccccc1)N1C(=O)C2(OCCO2)c2ccccc21	114%	118% (inactive)	114% (inactive)	100% (inactive)	87% (inactive)	-11.8% (inactive)	98.8%	87%	-0.79% (inactive)	1.64% (inactive)
COc1ccc(CC(=O)Nc2c3c(nn2-c2cccc(Cl)c2)CS(=O)(=O)C3)cc1	84.5%	89% (inactive)	84.5% (inactive)	104% (inactive)	90.2% (inactive)	1.1% (inactive)	89.1%	90.2%	-6.8% (inactive)	3.06% (inactive)
CCOC(=O)CSc1nc(N)c2c3c(sc2n1)CCCC3	104%	96.5% (inactive)	104% (inactive)	78.7% (inactive)	89.3% (inactive)	0.02% (inactive)	89.3%	89.3%	0.8% (inactive)	2.58% (inactive)
O=C(Cn1cnc2c(nnn2-c2ccc(F)cc2)c1=O)N1CCCc2ccccc21	101%	117% (inactive)	101% (inactive)	90.5% (inactive)	103% (inactive)	16.3% (inactive)	86.6%	103%	-9.59% (inactive)	-2.7% (inactive)
CCOC(=O)N1CCN(C(=O)c2ccc3c(=O)n(CCc4ccccc4)c(=O)[nH]c3c2)CC1	98.5%	108% (inactive)	98.5% (inactive)	77.1% (inactive)	85.6% (inactive)	30% (inactive)	55.6%	85.6%	-1.49% (inactive)	14.8% (inactive)
O=C(CCN1C(=O)COc2ccccc21)N1CCN(c2ccccn2)CC1	130%	96.5% (inactive)	130% (inactive)	114% (inactive)	106% (inactive)	27.7% (inactive)	78.6%	106%	-2.08% (inactive)	3.33% (inactive)
